High-throughput results (PubChem BioAssay)
TAAR1 agonist: human TAAR1 agonists, primary screen, Fluo-8 calcium fluorescence, CHO RD-HGA16 cells; Trace amine-associated receptor 1 (Homo sapiens), Q96RJ0; vehicle wells 0%, saturating PEA agonist 100%; activation, % at 3 µM; 0.99% of 360,000 active; AID 624467, 2012;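 active = activation above the mean activation of all test compounds in the run plus 3 SD, cut at about 38% in these data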
Target sequence (Q96RJ0 whole entry, looked up): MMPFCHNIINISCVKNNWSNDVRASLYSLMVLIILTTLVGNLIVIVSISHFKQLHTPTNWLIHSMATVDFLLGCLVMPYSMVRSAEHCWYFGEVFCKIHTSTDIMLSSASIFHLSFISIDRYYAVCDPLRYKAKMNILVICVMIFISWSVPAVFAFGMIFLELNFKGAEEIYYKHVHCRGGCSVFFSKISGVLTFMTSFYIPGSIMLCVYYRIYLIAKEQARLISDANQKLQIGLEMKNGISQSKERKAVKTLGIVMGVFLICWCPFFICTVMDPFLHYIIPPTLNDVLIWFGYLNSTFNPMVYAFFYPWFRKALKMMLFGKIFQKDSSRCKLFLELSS
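test system = CHO RD-HGA16 cells carrying human TAAR1 plus Gα16 | schedule = 17-24 h seeding, 75 min 37 °C dye, 30 min RT | compound dosing = 3 µM single concentration | control set = DMSO and PEA EC100 | replicates = n 1 | signal = Fluo-8 fluorescence, 5 s baseline then 140 s kinetic read | measure = percent activation vs PEA EC100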
CHO parental Ca: ATP-evoked calcium signal inhibitors, parental CHO, primary screen, counter-screen for OX1R antagonist project, cell-based, fluorescence, Fluo-8 calcium dye. parental CHO-K1, ATP-induced calcium, Fluo-8 fluorescence. inhibition, % at 5.6 µM. 0.63% of 330,000 active;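 active = inhibition above that plate's mean sample inhibition plus 3 SD, cut at about 26% in these data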
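Test system: untransfected parental CHO cell line. Compound: one dose, 5.6 µM nominal. Detection: intracellular calcium via Fluo-8 no-wash fluorescent dye. Measure: % inhibition. Benchmarks: ATP-challenged DMSO wells low, unchallenged DMSO wells high.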
GalR3 antag: GalR3 antagonists in HEK293 cells, primary screen, cell-based, fluorescence readout | HEK293 GalR3-CNG cAMP membrane potential fluorescence; galR3 body fused to GalR1 C-terminus | Galanin receptor type 3 (Homo sapiens), O60755 | inhibition, % at 3 µM | 0.44% of 360,000 active;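 active = inhibition above the screen-wide average plus 3 SD, cut at about 13% in these data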;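 also: forskolin and galanin both at EC90 stimulate the cells; cAMP rise reported by CNG channel membrane potential dye signal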
Target sequence (O60755 1-299 limits assumed): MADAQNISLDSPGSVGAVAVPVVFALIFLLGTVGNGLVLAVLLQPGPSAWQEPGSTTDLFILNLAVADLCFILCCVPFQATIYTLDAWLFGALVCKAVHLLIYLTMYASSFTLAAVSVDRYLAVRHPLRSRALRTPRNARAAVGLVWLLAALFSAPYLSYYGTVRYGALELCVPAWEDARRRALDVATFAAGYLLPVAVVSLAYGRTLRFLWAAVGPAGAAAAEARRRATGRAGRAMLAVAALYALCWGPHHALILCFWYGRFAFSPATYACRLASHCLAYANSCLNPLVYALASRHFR
OX1R antag-1: antagonists of human orexin 1 receptor (OX1R) | AID 485270, 2010 | OX1R-expressing cells, FRET antagonist read-out | inhibition, % at 6.6 µM | 1.8% of 330,000 active | Orexin/Hypocretin receptor type 1 (Homo sapiens), O43613; in the data active = inhibition mostly above about 38%, no sharp cut-off; inactive = mostly below about 40%
TAAR1 antag: human TAAR1 antagonists, primary screen, Fluo-8 calcium fluorescence, CHO RD-HGA16 cells | antagonist | inhibition, % at 3 µM | 1.5% of 360,000 active;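 active = inhibition above a per-plate cutoff, the mean inhibition of test compounds on that plate plus 3 SD, cut at about 49% in these data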
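Material: RD-HGA16 CHO cells with stable hTAAR1 and Gα16; Dosing: single nominal final test compound concentration of 3 µM; Schedule: seeding 17-24 h prior, 75-min 37 °C, 30-min RT dye loading; Detection: kinetic Fluo-8 calcium fluorescence measurement; Measure: % inhibition from peak post-agonist over basal fluorescence ratio; Benchmarks: vehicle and agonist controls.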
OX1R antag-2: OX1R (HCRTR1) antagonists, primary screen, fluorescence, CHO/OX1R cells, Fluo-8 calcium, orexin A. 0.43% of 330,000 active. Orexin/Hypocretin receptor type 1 (Homo sapiens), O43613. Fluo-8 calcium fluorescence. inhibition, % at 5 µM;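 active = inhibition above its plate's threshold, mean inhibition of all tested compounds on the plate plus 3 SD, cut at about 37% in these data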
Of the large screens only hits and unclear results are named; the others gave an inactive call; ! = a repeat was not active. Most compounds without a hit are left out; they make up all but 4.2% or so of the library.

COc1ccc(/C=N/Nc2nccnc2Cl)cc1	none
CC(=O)Nc1ccc(C(=O)NC2CCSc3ccccc32)cc1 (configuration not stated)	none
NS(=O)(=O)c1ccc(NC(=S)NNC(=O)CCC(=O)Nc2ccccc2Cl)cc1	none
CCN(CCNC(=O)Nc1ccc(Cl)cc1)c1ccccc1	CHO parental Ca 55, OX1R antag-1 118, OX1R antag-2 64
Cc1c(C(c2cccc(O)c2)c2c(C)n(C)n(-c3ccccc3)c2=O)c(=O)n(-c2ccccc2)n1C	none
CCn1c2ccccc2c2cc(/C=N/NC(=O)c3ccccc3)ccc21	OX1R antag-1 91.8, OX1R antag-2 67.4
O=C(CSc1ccc(Cl)cc1)Nc1ccccc1N1CCN(C(=O)c2ccc(Cl)cc2)CC1	none
Cc1cc(SCC(=O)N/N=C/c2ccc(O)cc2O)nc2ccccc12	OX1R antag-1 50
O=C1/C(=C\c2ccc(O)c(O)c2)SC(=S)N1Cc1ccccc1	TAAR1 agonist 38 (no result: CHO parental Ca, OX1R antag-1, OX1R antag-2)
CCOc1ccc(CC(=O)Nc2sc(Cc3ccccc3)c(C)c2C(N)=O)cc1OCC	OX1R antag-1 57
CCOc1cc2c(cc1C=O)OC(C)C2 (configuration not stated)	none
COc1ccc2cc3[n+](cc2c1OC)CCc1cc2c(cc1-3)OCO2	OX1R antag-1 55.0!
CCC1(c2ccc(OC)cc2)NC(=O)N(CC(=O)N2CCc3ccccc32)C1=O (configuration not stated)	TAAR1 agonist 63.5 (no result: CHO parental Ca, OX1R antag-1, OX1R antag-2)
CC[C@]12c3[nH]c4ccccc4c3CCN1C(=O)C(CC(=O)NCCN1CCOCC1)C[C@@H]2C(=O)N1CCN(C(=O)C2CC2)CC1 (some centres not stated)	none
O=C(Nc1cccc(-c2cnc3ccccc3n2)c1)c1ccc(Cl)cc1	none
CC(/C=N/NC(=O)c1ccc(Br)cc1)=C\c1ccccc1	CHO parental Ca 66
CC(=O)c1ccc(NC(=O)CSc2ccc(-c3sc(C)nc3C)nn2)cc1	TAAR1 antag 64
CCc1ccc(OCC(=O)c2c(O)c3ccccc3oc2=O)cc1	none
CCC1Sc2ccccc2N(CC(=O)NC2CCCCC2)C1=O (configuration not stated)	none
CC(=O)c1cccc(NC(=O)C2CCCN(S(=O)(=O)c3cccc4cccnc34)C2)c1 (configuration not stated)	OX1R antag-1 55, TAAR1 antag 52
Cc1ccc(NC(=O)c2ccc(CSc3nnc(C)s3)cc2)cc1	CHO parental Ca 40
O=C(Nc1ccccc1C(=O)N1CCN(c2ccccc2)CC1)c1ccco1	OX1R antag-1 51.1
O=c1[nH]c(CSc2nc3ccccc3[nH]2)nc2c1cnn2-c1ccccc1	CHO parental Ca 52, OX1R antag-1 106, OX1R antag-2 90
COc1cccc(-c2nnc(SCC(=O)Nc3cc(C)ccc3OC)n2N)c1	none
COc1c([N+](=O)[O-])cc(C(=O)NNC(=O)c2ccc(C)cc2)cc1[N+](=O)[O-]	OX1R antag-1 45.7
O=C(O)c1ccc2c(c1Nc1ccccc1)C(=O)c1ccccc1C2=O	none
CCc1nc(Nc2ccccc2F)c2oc3ccccc3c2n1	OX1R antag-1 44.1
Cc1ccc2nc(-c3ccccc3)cc(C(=O)NNC(=O)c3csc(N4CCOCC4)n3)c2c1	TAAR1 antag 56.5
CC1CN(C(=O)c2ccccc2C(=O)c2ncc[nH]2)CC(C)O1 (configuration not stated)	TAAR1 agonist 40
COCCN(C(=O)COC(=O)CSc1cc(C)ccc1C)c1c(N)n(Cc2ccccc2)c(=O)[nH]c1=O	none (no result: CHO parental Ca, OX1R antag-1, OX1R antag-2)
Cc1ccc(-n2c(SCC(=O)Nc3cccc(S(=O)(=O)NC4=NCCCCC4)c3)nc3ccccc3c2=O)cc1C	none
COC(=O)c1nc2nc(-c3cccs3)cc(C(F)(F)F)n2n1	OX1R antag-1 76.5
CN1CCN(C(=O)c2ccc3c(c2)S(=O)(=O)c2ccccc2C3=O)CC1	OX1R antag-1 76.4
COc1ccccc1N1CCN(CC(=O)Nc2ccc(CN3CCCCC3)cc2)CC1	none (no result: TAAR1 agonist, GalR3 antag, TAAR1 antag)
COC(=O)/C=C1\SC(N2CCOCC2)=C(c2ccc(OC)cc2)C1=O	OX1R antag-1 70.2
O=C(CNC(=O)Cc1ccccc1)N=Nc1c(O)[nH]c2ccccc12	OX1R antag-1 44.8
CN(c1ncc(C(F)(F)F)cc1Cl)n1cc(C(N)=O)c2ccccc2c1=O	none
Clc1ccc2nc3c4ccccc4cnn3c2c1	OX1R antag-1 69.1
O=C(NC1=NCCS1)c1ccc(Cl)cc1	none
COc1cccc(-c2nn(-c3ccc(C)cc3)cc2C(=O)N2CCc3cc(OC)c(OC)cc3C2)c1	OX1R antag-1 46.4, TAAR1 antag 62.6
COc1cc(/C=C/c2[nH]c(=O)[nH]c(=O)c2[N+](=O)[O-])cc([N+](=O)[O-])c1O	OX1R antag-1 63
Cc1ccc(F)c(N=Cc2c(O)c3ccccc3oc2=O)c1	OX1R antag-1 51.1
CN(CC(=O)Nc1ccc(F)cc1[N+](=O)[O-])C1CCS(=O)(=O)C1 (configuration not stated)	OX1R antag-1 34
C=CCN(CC=C)C(=O)c1ccc(OC2CCN(S(=O)(=O)N(C)C)CC2)cc1	none
CC(=O)N1c2ccccc2C2CCCC[C@@H]21 (some centres not stated)	none
COc1ccc(CN2C(=O)CC(Cc3cc(C)cc(C)c3)C2=O)cc1OC (configuration not stated)	none
Cc1ccc(NC(=O)CSc2ccccn2)cc1S(=O)(=O)N1CCOCC1	none
O=C(NCCNCc1cccc(Cl)c1)c1ccco1	none (no result: CHO parental Ca, OX1R antag-1, OX1R antag-2)
CSc1ccc(S(=O)(=O)NCC(=O)OCC(=O)NCC2CCCO2)cc1[N+](=O)[O-] (configuration not stated)	OX1R antag-1 56
COc1cccc(C(=O)Nc2cc3c(cc2C(C)=O)OCCO3)c1	none
C=CCN(C(=O)c1csnn1)C(C(=O)NC1CCCC1)c1ccc(Cl)cc1 (configuration not stated)	OX1R antag-1 69
COc1ccc(C2C(C(C)=O)=C(C)N=c3s/c(=C\c4cc(C)n(C)c4C)c(=O)n32)c(OC)c1 (configuration not stated)	TAAR1 agonist 41.3
CCCc1cc(=O)oc2cc(OCC(=O)N3CCN(C(=O)C4COc5ccccc5O4)CC3)ccc12 (configuration not stated)	TAAR1 antag 49.1
